According to ChEMBL document CHEMBL3616436, “Synthesis, cytotoxicity and antimicrobial activity of thiourea derivatives incorporating 3-(trifluoromethyl)phenyl moiety” (Eur J Med Chem, 2015):
In brackets after ≈: the same amount, converted by molar mass. Activity calls are given as the source filed them. The rule behind the calls is not given here.

Key:
[1] = Cytotoxicity against human MT4 cells; format: cell-based
[2] = system: Vesicular stomatitis virus; assay: Antiviral activity against Vesicular stomatitis virus ATCC VR 1540 infected in African green monkey Vero 76 cells assessed as reduction of virus-plaque formation after 2 days by crystal violet staining; format: functional, organism-based; settings: ATCC VR 1540, Vero, 48 h
[3] = system: Human immunodeficiency virus 1; assay: Antiviral activity against HIV1 3B infected in human MT4 cells assessed as protection against virus-induced cytopathogenicity by MTT assay; format: functional, organism-based; settings: Human immunodeficiency virus 1, 3B
[4] = Cytotoxicity against bovine MDBK cells assessed as cell viability after 48 to 96 hrs by MTT assay; format: cell-based, Bos taurus; settings: cattle
[5] = Antiviral activity against Bovine viral diarrhea virus 1-NADL ATCC VR-534 infected in MDBK cells assessed as protection against virus-induced cytopathogenicity after 3 to 4 days by MTT assay; format: functional, cell-based; settings: Bovine viral diarrhea virus isolates and strains, ATCC VR-534, MDBK
Summary of the method: (§1)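 Cells seeded in 96-well plates (BHK 5x10^4, MDBK 3x10^4 cells/well), grown overnight to confluence, infected at m.o.i. 0.01 (BHK for Reo-1, MDBK for BVDV); serial compound dilutions in maintenance medium with 0.5% inactivated FBS added after 1 h; viability by MTT after 3–4 days at 37°C; EC50 for 50% protection by linear regression.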

[6] = Cytotoxicity against BHK cells assessed as cell viability after 48 to 96 hrs by MTT assay; format: cell-based, Mesocricetus auratus; settings: hamster
Yellow fever virus = assay: Antiviral activity against Yellow fever virus 17D infected in BHK cells assessed as protection against virus-induced cytopathogenicity after 3 to 4 days by MTT assay; format: functional, cell-based
[7] = system: Mammalian orthoreovirus 1; assay: Antiviral activity against Reovirus type-1 ATCC VR-214 infected in BHK cells assessed as protection against virus-induced cytopathogenicity after 3 to 4 days by MTT assay; format: functional, cell-based; settings: Mammalian orthoreovirus 1, ATCC VR-214, BHK; summary of the method: as §1
[8] = Cytotoxicity against African green monkey Vero 76 cells assessed as cell viability after 48 to 96 hrs by crystal violet staining; format: cell-based; settings: chlorocebus sabaeus
Coxsackievirus B5 = assay: Antiviral activity against Human coxsackievirus B5 ATCC VR-29 infected in African green monkey Vero 76 cells assessed as reduction of virus-plaque formation after 3 days by crystal violet staining; format: functional, organism-based; settings: Enterovirus B, ATCC VR-29, Vero, 72 h
Summary of the method: (§2)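 Plaque reduction: Vero-76 at 2x10^5 cells/well grown to confluent monolayers, infected 2 h at 50–100 PFU/well; after removing unadsorbed virus, overlay of D-MEM, 1% inactivated FBS, 0.75% methylcellulose with or without serial compound dilutions; 3 days at 37°C, fixed and stained with crystal violet in 50% ethanol, plaques counted; EC50 by linear regression.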

Poliovirus 1 = assay: Antiviral activity against Poliovirus type 1 ATCC VR-1562 infected in African green monkey Vero 76 cells assessed as reduction of virus-plaque formation after 2 days by crystal violet staining; format: functional, organism-based; settings: Enterovirus C, ATCC VR-1562, Vero, 48 h
Vaccinia virus = assay: Antiviral activity against Human Vaccinia virus ATCC VR-1549 infected in African green monkey Vero 76 cells assessed as reduction of virus-plaque formation after 3 days by crystal violet staining; format: functional, organism-based; settings: Orthopoxvirus vaccinia, ATCC VR-1549, Vero, 72 h
Human alphaherpesvirus 1 = assay: Antiviral activity against Human herpesvirus 1 KOS ATCC VR-1493 infected in African green monkey Vero 76 cells assessed as reduction of virus-plaque formation after 3 days by crystal violet staining; format: functional, organism-based; settings: Human alphaherpesvirus 1, KOS ATCC VR1493, Vero, 72 h; summary of the method: as §2
Staphylococcus aureus [9] = assay: Antimicrobial activity against Staphylococcus aureus NCTC 4163 at 400 ug after 18 hrs by disc-diffusion method; format: functional; settings: NCTC 4163, 18 h, read-out: IZ
Summary of the method: (§3)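 Disc diffusion on Mueller-Hinton II agar per CLSI; 9 mm paper discs loaded with 400 µg compound from DMSO solution, dried, placed on agar; growth inhibition zone diameter read after 18 h at 35°C.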

Staphylococcus aureus [10] = assay: Antimicrobial activity against Staphylococcus aureus ATCC 25923 at 400 ug after 18 hrs by disc-diffusion method; format: functional; settings: ATCC 25923, 18 h, read-out: IZ; summary of the method: as §3
Staphylococcus aureus [11] = assay: Antimicrobial activity against Staphylococcus aureus ATCC 6538 at 400 ug after 18 hrs by disc-diffusion method; format: functional; settings: ATCC 6538, 18 h, read-out: IZ; summary of the method: as §3
Staphylococcus aureus [12] = assay: Antimicrobial activity against Staphylococcus aureus ATCC 29213 at 400 ug after 18 hrs by disc-diffusion method; format: functional; settings: ATCC 29213, 18 h, read-out: IZ; summary of the method: as §3
[13] = system: Staphylococcus epidermidis; assay: Antimicrobial activity against Staphylococcus epidermidis ATCC 12228 at 400 ug after 18 hrs by disc-diffusion method; format: functional; settings: ATCC 12228, 18 h, read-out: IZ; summary of the method: as §3
[14] = system: Staphylococcus epidermidis; assay: Antimicrobial activity against Staphylococcus epidermidis ATCC 35984 at 400 ug after 18 hrs by disc-diffusion method; format: functional; settings: ATCC 35984, 18 h, read-out: IZ; summary of the method: as §3
Bacillus subtilis = assay: Antimicrobial activity against Bacillus subtilis ATCC 6633 at 400 ug after 18 hrs by disc-diffusion method; format: functional; settings: ATCC 6633, 18 h, read-out: IZ; summary of the method: as §3
Bacillus cereus = assay: Antimicrobial activity against Bacillus cereus ATCC 11778 at 400 ug after 18 hrs by disc-diffusion method; format: functional; settings: ATCC 11778, 18 h, read-out: IZ; summary of the method: as §3
Enterococcus hirae = assay: Antimicrobial activity against Enterococcus hirae ATCC 10541 at 400 ug after 18 hrs by disc-diffusion method; format: functional; summary of the method: as §3
Enterococcus faecalis = assay: Antimicrobial activity against Enterococcus faecalis ATCC 29212 at 400 ug after 18 hrs by disc-diffusion method; format: functional; summary of the method: as §3
Micrococcus luteus [15] = assay: Antimicrobial activity against Micrococcus luteus ATCC 10240 at 400 ug after 18 hrs by disc-diffusion method; format: functional; settings: ATCC 10240, 18 h, read-out: IZ; summary of the method: as §3
Micrococcus luteus [16] = assay: Antimicrobial activity against Micrococcus luteus ATCC 9341 at 400 ug after 18 hrs by disc-diffusion method; format: functional; settings: ATCC 9341, 18 h, read-out: IZ; summary of the method: as §3
Proteus vulgaris = assay: Antimicrobial activity against Proteus vulgaris NCTC 4635 at 400 ug after 18 hrs by disc-diffusion method; format: functional; summary of the method: as §3
Staphylococcus aureus [17] = assay: Antimicrobial activity against Staphylococcus aureus NCTC 4163 after 18 hrs by twofold serial microdilution method; format: functional; settings: NCTC 4163, 18 h
Staphylococcus aureus [18] = assay: Antimicrobial activity against Staphylococcus aureus ATCC 25923 after 18 hrs by twofold serial microdilution method; format: functional; settings: ATCC 25923, 18 h
Staphylococcus aureus [19] = assay: Antimicrobial activity against Staphylococcus aureus ATCC 6538 after 18 hrs by twofold serial microdilution method; format: functional; settings: ATCC 6538, 18 h
Staphylococcus aureus [20] = assay: Antimicrobial activity against Staphylococcus aureus ATCC 29213 after 18 hrs by twofold serial microdilution method; format: functional; settings: ATCC 29213, 18 h
[21] = system: Staphylococcus epidermidis; assay: Antimicrobial activity against Staphylococcus epidermidis ATCC 12228 after 18 hrs by twofold serial microdilution method; format: functional; settings: ATCC 12228, 18 h
[22] = system: Staphylococcus epidermidis; assay: Antimicrobial activity against Staphylococcus epidermidis ATCC 35984 after 18 hrs by twofold serial microdilution method; format: functional; settings: ATCC 35984, 18 h
[23] = system: Mycobacterium tuberculosis; assay: Antimycobacterial activity against Mycobacterium tuberculosis H37Rv ATCC 25618; format: functional
Summary of the method: (§4)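 Classical test-tube successive-dilution method in Youmans' modification of Proskauer and Beck liquid medium with 10% bovine serum. Inoculum came from 14-day cultures. DMSO stock was 10 mg/mL, diluted geometrically in medium. Tubes were incubated at 37 °C. Concentrations tested were 3.1, 6.2, 12.5, 25, 50 and 100 µg/ml. MIC is the minimum concentration inhibiting growth relative to compound-free tubes.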

[24] = system: Mycobacterium tuberculosis; assay: Antimycobacterial activity against drug-sensitive Mycobacterium tuberculosis Spec. 192; format: functional; summary of the method: as §4

Row | Compound | CC50 [1] | EC50 [2] | EC50 [3] | CC50 [4] | EC50 [5] | CC50 [6] | EC50 (Yellow fever virus) | EC50 [7] | CC50 [8] | EC50 (Coxsackievirus B5) | EC50 (Poliovirus 1) | EC50 (Vaccinia virus) | EC50 (Human alphaherpesvirus 1) | zone of inhibition at 400 µg/disc (Staphylococcus aureus [9]) | zone of inhibition at 400 µg/disc (Staphylococcus aureus [10]) | zone of inhibition at 400 µg/disc (Staphylococcus aureus [11]) | zone of inhibition at 400 µg/disc (Staphylococcus aureus [12]) | zone of inhibition at 400 µg/disc [13] | zone of inhibition at 400 µg/disc [14] | zone of inhibition at 400 µg/disc (Bacillus subtilis) | further results
1 | Fc1ccc(NC(=S)Nc2cccc(C(F)(F)F)c2)cc1 | 31 µM | > 40 µM | > 31 µM | 41 µM | > 41 µM | 26 µM | > 26 µM | > 26 µM | 40 µM | > 40 µM | > 40 µM | > 40 µM | > 40 µM | 27 mm | 23 mm | 25 mm | 25 mm | 26 mm | 25 mm | 25 mm | zone of inhibition at 400 µg/disc (Bacillus cereus): 23 mm; zone of inhibition at 400 µg/disc (Enterococcus hirae; ATCC 10541, 18 h, read-out: IZ): 30 mm; zone of inhibition at 400 µg/disc (Enterococcus faecalis; ATCC 29212, 18 h, read-out: IZ): 20 mm; zone of inhibition at 400 µg/disc (Micrococcus luteus [15]): 28 mm; zone of inhibition at 400 µg/disc (Micrococcus luteus [16]): 28 mm; zone of inhibition at 400 µg/disc (Proteus vulgaris; NCTC 4635, 18 h, read-out: IZ): 14 mm; MIC (Staphylococcus aureus [17]): 8 µg/mL (≈ 25.5 µM); MIC (Staphylococcus aureus [18]): 8 µg/mL (≈ 25.5 µM); MIC (Staphylococcus aureus [19]): 16 µg/mL (≈ 50.9 µM); MIC (Staphylococcus aureus [20]): 16 µg/mL (≈ 50.9 µM); MIC [21]: 16 µg/mL (≈ 50.9 µM); MIC [22]: 16 µg/mL (≈ 50.9 µM); MIC [23]: 25 µg/mL (≈ 79.5 µM); MIC [24]: 25 µg/mL (≈ 79.5 µM)
2 | C=C(C)CNC(=S)Nc1cccc(C(F)(F)F)c1 | 43 µM | > 100 µM | > 43 µM | > 100 µM | > 100 µM | > 100 µM | > 100 µM | > 100 µM | > 100 µM | > 100 µM | > 100 µM | > 100 µM | > 100 µM | 20 mm | 18 mm | 18 mm | 17 mm | 17 mm | 13 mm | 16 mm | zone of inhibition at 400 µg/disc (Bacillus cereus): 16 mm; inhibition zone (IZ) (Enterococcus hirae): inactive; inhibition zone (IZ) (Enterococcus faecalis): inactive; zone of inhibition at 400 µg/disc (Micrococcus luteus [15]): 16 mm; zone of inhibition at 400 µg/disc (Micrococcus luteus [16]): 20 mm; inhibition zone (IZ) (Proteus vulgaris): inactive; MIC (Staphylococcus aureus [17]): 64 µg/mL (≈ 233 µM); MIC (Staphylococcus aureus [18]): 64 µg/mL (≈ 233 µM); MIC (Staphylococcus aureus [19]): 64 µg/mL (≈ 233 µM); MIC (Staphylococcus aureus [20]): 64 µg/mL (≈ 233 µM); MIC [21]: 64 µg/mL (≈ 233 µM); MIC [22]: 64 µg/mL (≈ 233 µM); MIC [23]: > 100 µg/mL; MIC [24]: 100 µg/mL (≈ 365 µM)
